# A selection: hits, their analogues and other compounds. The true share with any hit is near 2.3%.
# Arr AP2 block – inhibitors of human beta-arrestin and AP2 interaction. inhibition, % at 10 µM. FITC-arrestin peptide / GST-AP2 beads, flow cytometry; AP2 beta2 appendage carries R879A mutation. 340,000 compounds, 0.31% hits;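 active means inhibition above a set limit, near 3 SD of compounds lacking own fluorescence, cut at about 54% in these data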;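 further: plate controls were DMSO wells for no effect and 5 µM unlabelled arrestin peptide for full effect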
#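 System: GST-AP2 R879A glutathione beads; medium: PBS, Tween 20 0.05%, BSA 0.1%; reagent: fluorescein-tagged arrestin peptide at 50 nM final; schedule: pre-incubation 12 min, peptide binding 1 h, room temperature; detection: flow cytometry, FL1 (488/535 nm); read-out: inhibition as reduced fluorescein signal on beads, percent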
# MEKK2wt PB1 HTS – raises or lowers MEK5 binding to wildtype human MEKK2 PB1 domain | Q9Y2U5 | bead flow cytometry, Alexa488-MEK5 binding to MEKK2 WT; actives lie on both sides | binding response (% of control), % at 10 µM | 290,000 compounds, 1.1% hits | AID 1531; in the data active means binding response below about 67% or above about 130%
# MEKK3 PB1 HTS – MEKK3-MEK5 PB1 interaction, increase or decrease; Q99759; binding response (% of control), % at 10 µM; 290,000 compounds, 1.4% hits; AID 1529; bead-based flow cytometry, Alexa488-MEK5 binding to MEKK3; actives lie on both sides; 0 = blocked by unlabeled MEK5, 100 = vehicle;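 active means binding response more than 3 SD above or below the average of its plate-row segment, actives on both sides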;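 further: Alexa488 bead fluorescence after subtracting the streptavidin-only scavenger bead signal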
# Target sequence (Q99759 whole entry, looked up): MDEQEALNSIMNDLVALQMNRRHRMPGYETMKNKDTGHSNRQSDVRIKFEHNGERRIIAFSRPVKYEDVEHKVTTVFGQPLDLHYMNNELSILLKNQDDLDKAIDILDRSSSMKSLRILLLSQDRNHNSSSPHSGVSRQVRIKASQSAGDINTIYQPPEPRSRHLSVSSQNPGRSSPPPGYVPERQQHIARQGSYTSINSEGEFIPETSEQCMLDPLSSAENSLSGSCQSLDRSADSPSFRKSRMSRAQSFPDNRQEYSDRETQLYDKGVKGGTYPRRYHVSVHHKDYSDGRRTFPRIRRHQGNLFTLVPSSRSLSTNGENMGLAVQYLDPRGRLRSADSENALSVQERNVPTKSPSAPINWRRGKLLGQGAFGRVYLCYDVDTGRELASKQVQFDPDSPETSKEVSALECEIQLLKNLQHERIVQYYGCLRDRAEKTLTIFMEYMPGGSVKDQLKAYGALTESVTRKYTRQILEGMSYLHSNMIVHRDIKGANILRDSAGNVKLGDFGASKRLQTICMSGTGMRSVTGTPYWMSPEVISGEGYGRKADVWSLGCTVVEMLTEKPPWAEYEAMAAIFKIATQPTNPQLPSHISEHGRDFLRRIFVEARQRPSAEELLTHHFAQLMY
# MEKK2 mut-MEK5 – signal of MEK5 binding to mutant human MEKK2 PB1 domain; bead flow cytometry, Alexa488-MEK5 binding to MEKK2 mutant; percent response, % at 10 µM; 290,000 compounds, 0.35% hits; in the data active means percent response above about 24%, passing the limit was not always enough
# MEKK2wt confirm – raises or lowers MEK5 binding to wildtype human MEKK2, retest; shares compounds with MEKK3 PB1 HTS; binding response (% of control), % at 10 µM; 5,900 compounds, 2.4% hits; bead flow cytometry, Alexa488-MEK5 binding to MEKK2 WT; actives lie on both sides; AID 1892; in the data active means binding response below about 16% or above about 210%; inactive means in between
# MEKK2mut confirm – signal of MEK5 binding to mutant human MEKK2, retest; bead flow cytometry, Alexa488-MEK5 binding to MEKK2 mutant; 5,900 compounds, 2% hits; shares compounds with MEKK3 PB1 HTS; AID 1893; percent response, % at 10 µM; in the data active means percent response mostly above about 71%, no sharp cut-off; inactive means mostly below about 38%;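 further: higher means compound restores mutant binding toward wildtype level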
# MEKK3 confirm – MEKK3-MEK5 PB1 inhibition, single concentration confirmation; shares compounds with MEKK3 PB1 HTS; bead flow cytometry, Alexa488-MEK5 binding to MEKK3; active compounds read low; binding response (% of control), % at 10 µM; 5,900 compounds, 1.8% hits;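 active means binding response below 72% of control, or above a set upper limit, though filed actives all read lower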;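 further: 100% = DMSO only wells and 0% = binding blocked by excess unlabeled MEK5; lower values mean stronger disruption of MEK5 binding to MEKK3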
# An asterisk follows results filed as active; / = no result given; [ ] = dose if it differs, or a comment.
SMILES,Arr AP2 block,MEKK2wt PB1 HTS,MEKK3 PB1 HTS,MEKK2 mut-MEK5,MEKK2wt confirm,MEKK2mut confirm,MEKK3 confirm
Oc1ccccc1-c1nnc(-c2ccc(C(F)(F)F)cc2)o1,20,82,81*[inhibitor],-5,101,-3,102
Cc1ccc2c(c1)[nH]c1c(N3CCN(Cc4ccccc4)CC3)ncnc12,-7,158*,109,18,119,13,106
CN1CCN(CCC(=O)Nc2ccccc2)CC1,15,91,91,10,/,/,/
Cc1cc(NC(=O)CSCC(=O)N2CCN(c3cccc(C(F)(F)F)c3)CC2)no1,-2,/,/,/,/,/,/
O=C(CCNC(=O)c1ccccc1Cl)NCCCSc1ccccc1,-1,/,/,/,/,/,/
Fc1ccc(CNC(=S)NCc2ccc(F)cc2)cc1,0,104,103,6,/,/,/
Cc1ccc(C)c2[nH]c(=O)c(CN(CC3CCCO3)C(=S)NCc3ccco3)cc12 (stereo not given),14,116,129*,29,101,5,104
CC(=O)OC(C(=O)NC1CCCCC1)c1ccccc1Cl (stereo not given),32,101,97,-4,/,/,/
COc1ccc(OC)c(NC(=O)NNS(=O)(=O)c2ccc(C)cc2C)c1,4,96,99,3,/,/,/
c1csc(CNc2ccc3c(c2)OCCO3)c1,8,98,131*,-1,93,-6,94
N#Cc1ccc(OCC(=O)N2CCN(c3ccc(C(F)(F)F)cn3)CC2)cc1,-8,/,/,/,/,/,/
CCCCN1C(=O)/C(=C/C=C2\Oc3ccccc3N2CC)SC1=S,3,35*[inhibitor],69*[inhibitor],-13,40,-38,79
CC(=O)N1CCc2cc(S(=O)(=O)CCC(=O)N3CCc4ccccc4C3)ccc21,19,22*[inhibitor],17*[inhibitor],-12,103,2,103
COc1ccccc1NC(=O)C(=O)N/N=C/c1ccc([N+](=O)[O-])s1,18,60*[inhibitor],63*[inhibitor],-21,120,10,103
CCOC(=O)Nc1cc(NC(=O)OCC)ncn1,13,/,/,/,/,/,/
Cc1cc(-c2n[nH]c(=S)n2/N=C/c2sccc2C)n[nH]1,1,107,148*,0,104,0,102
O=C(c1cc(COc2ccc(F)cc2F)on1)N1C[C@H]2CC[C@H]1C2,0,103,103,6,/,/,/
Cc1nn(-c2ccccc2)c(C)c1-c1nnc(-c2c(C)nn(-c3ccccc3)c2C)o1,-4,103,101,3,/,/,/
COC(=O)Cn1cc(C(=O)C2CC2)c2ccccc21,31,109,106,6,/,/,/
Cc1ccc(N(CC(N)=O)C2SC(=O)N(C)C2=O)cc1 (stereo not given),25,125,126*,5,102,-5,98
CCN(CC)CCN(C(=O)c1ccc(S(=O)(=O)N2CCCCC2)cc1)c1nc2cc3c(cc2s1)OCO3,11,127,132*,2,132,31,110
Fc1ccccc1NC(=S)N1CCN(Cc2ccc3c(c2)OCO3)CC1,36,116,136*,5,96,-3,94
OCCCCNCc1ccc(OCc2ccc(Cl)cc2Cl)cc1,-5,169*,110,34*,163,75*,108
COc1cc(NC(=O)CCCN2C(=O)NC(C)(C)C2=O)cc(OC)c1,-1,/,/,/,/,/,/
O=C(c1cccc(Cl)c1)N1CCC(N2CCC(C(=O)N3CCCC3)CC2)CC1,3,100,97,0,/,/,/
O=C(Nc1nc2ccccc2[nH]1)c1ccc(Cl)cc1,4,100,100,2,/,/,/

# Compound activity: PubChem, NMMLSC
